{"source": "ChEMBL document CHEMBL1148959", "about": "“Annoglabayin, a novel dimeric kaurane diterpenoid, and apoptosis in Hep G2 cells of annomontacin from the fruits of Annona glabra” (2004)", "type_in_all_cases": "functional", "key": {"HepG2 [1]": {"test_system": "HepG2", "experiment": "Cell cycle arrest in human HepG2 cells assessed as accumulation at S phase at 75 uM after 24 hrs using propidium iodide staining by FACS", "in_short": "(§1)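 Hep G2 cells seeded at 5 × 10^5 per 60 mm dish 48 h ahead in DMEM with 10% FCS and antibiotics. Exposed 24 h; compound from DMSO stock diluted in medium. Adherent and floating cells pooled, fixed in PBS-MeOH (1:2) at 4 °C ≥18 h, then stained 30 min at room temperature in the dark with 50 µg/mL PI plus 50 µg/mL RNaseA. Flow cytometry at 488 nm excitation, emission >580 nm, doublets gated out; subG1 taken as the subdiploid fraction.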"}, "HepG2 [2]": {"test_system": "HepG2", "experiment": "Effect on morphology in human HepG2 cells assessed as low cellular shape change at 100 uM after 24 hrs by FACS", "in_short": "(§2)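 Hep G2 cells in DMEM/10% FCS were treated with or without 100 µM for 3, 6, 9 or 24 h, then trypsinized. Forward scatter (size) and side scatter (granularity) were read by flow cytometry. Normal versus low shape change was expressed as a percentage after gating out cellular debris. At least three runs; a representative run is shown.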"}, "HepG2 [3]": {"test_system": "HepG2", "experiment": "Cell cycle arrest in human HepG2 cells assessed as accumulation at G2M phase at 100 uM after 24 hrs using propidium iodide staining by FACS", "in_short": "as §1"}, "HepG2 [4]": {"test_system": "HepG2", "experiment": "Induction of early apoptosis in human HepG2 cells assessed as number of cells with decreased mitochondrial transmembrane potential at 100 uM after 3 hrs using rhodamine 123 staining by FACS", "in_short": "(§3)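 Hep G2 cells seeded 5 × 105 per 60 mm dish 48 h ahead in DMEM with 10% FCS, penicillin, streptomycin and amphotericin B. Compound diluted into medium from a 200 mM DMSO stock and applied for 3, 6, 9 or 24 h; untreated cells as control. Medium then replaced with 5 µM rhodamine 123 for 30 min in the dark. Cells trypsinized and mean rhodamine 123 fluorescence read by flow cytometry. Run at least three times, with a representative experiment shown.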"}, "HepG2 [5]": {"test_system": "HepG2", "experiment": "Induction of early apoptosis in human HepG2 cells assessed as number of cells with decreased mitochondrial transmembrane potential at 100 uM after 9 hrs using rhodamine 123 staining by FACS", "in_short": "as §3"}, "HepG2 [6]": {"test_system": "HepG2", "experiment": "Induction of early apoptosis in human HepG2 cells assessed as number of cells with decreased mitochondrial transmembrane potential at 100 uM after 6 hrs using rhodamine 123 staining by FACS", "in_short": "as §3"}, "HepG2 [7]": {"test_system": "HepG2", "experiment": "Induction of apoptosis in human HepG2 cells assessed as cellular membrane damage at 100 uM after 24 hrs using propidium iodide staining by FACS", "in_short": "(§4)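 Treated or untreated for 3, 6, 9 or 24 h at 100 µM, Hep G2 cells were trypsinized and stained 10 min with 5 µg/mL PI. Argon laser excitation at 488 nm, emission >580 nm, ≥10 000 cells counted. Cells were classed as intact or membrane-damaged after gating out debris. At least three runs; a representative run is shown.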"}, "HepG2 [8]": {"test_system": "HepG2", "experiment": "Cell cycle arrest in human HepG2 cells assessed as accumulation at G2M phase at 50 uM after 24 hrs using propidium iodide staining by FACS", "in_short": "as §1"}, "HepG2 [9]": {"test_system": "HepG2", "experiment": "Induction of apoptosis in human HepG2 cells assessed as cellular membrane damage at 100 uM after 3 hrs using propidium iodide staining by FACS", "in_short": "as §4"}, "HepG2 [10]": {"test_system": "HepG2", "experiment": "Cell cycle arrest in human HepG2 cells assessed as accumulation at G1 phase at 75 uM after 24 hrs using propidium iodide staining by FACS", "in_short": "as §1"}, "HepG2 [11]": {"test_system": "HepG2", "experiment": "Cell cycle arrest in human HepG2 cells assessed as accumulation at S phase at 100 uM after 24 hrs using propidium iodide staining by FACS", "in_short": "as §1"}, "HepG2 [12]": {"test_system": "HepG2", "experiment": "Effect on morphology in human HepG2 cells assessed as low cellular shape change at 100 uM after 6 hrs by FACS", "in_short": "as §2"}, "HepG2 [13]": {"test_system": "HepG2", "experiment": "Effect on morphology in human HepG2 cells assessed as low cellular shape change at 100 uM after 9 hrs by FACS", "in_short": "as §2"}, "HepG2 [14]": {"test_system": "HepG2", "experiment": "Cell cycle arrest in human HepG2 cells assessed as accumulation at G2M phase at 75 uM after 24 hrs using propidium iodide staining by FACS", "in_short": "as §1"}, "HepG2 [15]": {"test_system": "HepG2", "experiment": "Cell cycle arrest in human HepG2 cells assessed as accumulation at S phase at 25 uM after 24 hrs using propidium iodide staining by FACS", "in_short": "as §1"}, "HepG2 [16]": {"test_system": "HepG2", "experiment": "Cell cycle arrest in human HepG2 cells assessed as accumulation at G1 phase at 100 uM after 24 hrs using propidium iodide staining by FACS", "in_short": "as §1"}, "HepG2 [17]": {"test_system": "HepG2", "experiment": "Cell cycle arrest in human HepG2 cells assessed as accumulation at S phase at 50 uM after 24 hrs using propidium iodide staining by FACS", "in_short": "as §1"}, "HepG2 [18]": {"test_system": "HepG2", "experiment": "Cell cycle arrest in human HepG2 cells assessed as accumulation at G2M phase at 25 uM after 24 hrs using propidium iodide staining by FACS", "in_short": "as §1"}, "HepG2 [19]": {"test_system": "HepG2", "experiment": "Cell cycle arrest in human HepG2 cells assessed as accumulation at G1 phase at 50 uM after 24 hrs using propidium iodide staining by FACS", "in_short": "as §1"}, "HepG2 [20]": {"test_system": "HepG2", "experiment": "Cell cycle arrest in human HepG2 cells assessed as accumulation at subG1 phase at 50 uM after 24 hrs using propidium iodide staining by FACS", "in_short": "as §1"}, "HepG2 [21]": {"test_system": "HepG2", "experiment": "Induction of apoptosis in human HepG2 cells assessed as cellular membrane damage at 100 uM after 9 hrs using propidium iodide staining by FACS", "in_short": "as §4"}, "HepG2 [22]": {"test_system": "HepG2", "experiment": "Effect on morphology in human HepG2 cells assessed as low cellular shape change at 100 uM after 3 hrs by FACS", "in_short": "as §2"}, "HepG2 [23]": {"test_system": "HepG2", "experiment": "Cell cycle arrest in human HepG2 cells assessed as accumulation at subG1 phase at 75 uM after 24 hrs using propidium iodide staining by FACS", "in_short": "as §1"}, "HepG2 [24]": {"test_system": "HepG2", "experiment": "Induction of early apoptosis in human HepG2 cells assessed as number of cells with decreased mitochondrial transmembrane potential at 100 uM after 24 hrs using rhodamine 123 staining by FACS", "in_short": "as §3"}, "HepG2 [25]": {"test_system": "HepG2", "experiment": "Cell cycle arrest in human HepG2 cells assessed as accumulation at subG1 phase at 25 uM after 24 hrs using propidium iodide staining by FACS", "in_short": "as §1"}, "HepG2 [26]": {"test_system": "HepG2", "experiment": "Cell cycle arrest in human HepG2 cells assessed as accumulation at subG1 phase at 100 uM after 24 hrs using propidium iodide staining by FACS", "in_short": "as §1"}, "HepG2 [27]": {"test_system": "HepG2", "experiment": "Cell cycle arrest in human HepG2 cells assessed as accumulation at G1 phase at 25 uM after 24 hrs using propidium iodide staining by FACS", "in_short": "as §1"}, "HepG2 [28]": {"test_system": "HepG2", "experiment": "Induction of apoptosis in human HepG2 cells assessed as cellular membrane damage at 100 uM after 6 hrs using propidium iodide staining by FACS", "in_short": "as §4"}}}
{"smiles": "CCCCCCCCCCCC[C@H](O)[C@@H]1CC[C@@H]([C@@H](O)CCCCCCC(O)CCCCC[C@@H](O)CC2=C[C@H](C)OC2=O)O1", "note": "(stereo partly drawn) [ANNOMONTACIN]", "values": [{"measurement": "Activity", "setting": "HepG2 [1]", "result": 35.9, "unit": "%"}, {"measurement": "Activity", "setting": "HepG2 [2]", "result": 80.1, "unit": "%"}, {"measurement": "Activity", "setting": "HepG2 [3]", "result": 10.4, "unit": "%"}, {"measurement": "Flu intensity", "setting": "HepG2 [4]", "result": 367}, {"measurement": "Flu intensity", "setting": "HepG2 [5]", "result": 213}, {"measurement": "Flu intensity", "setting": "HepG2 [6]", "result": 241}, {"measurement": "Activity", "setting": "HepG2 [7]", "result": 69.5, "unit": "%"}, {"measurement": "Activity", "setting": "HepG2 [8]", "result": 8.3, "unit": "%"}, {"measurement": "Activity", "setting": "HepG2 [9]", "result": 7.1, "unit": "%"}, {"measurement": "Activity", "setting": "HepG2 [10]", "result": 54.3, "unit": "%"}, {"measurement": "Activity", "setting": "HepG2 [11]", "result": 32.9, "unit": "%"}, {"measurement": "Activity", "setting": "HepG2 [12]", "result": 50.5, "unit": "%"}, {"measurement": "Activity", "setting": "HepG2 [13]", "result": 75.4, "unit": "%"}, {"measurement": "Activity", "setting": "HepG2 [14]", "result": 9.8, "unit": "%"}, {"measurement": "Activity", "setting": "HepG2 [15]", "result": 39.1, "unit": "%"}, {"measurement": "Activity", "setting": "HepG2 [16]", "result": 56.7, "unit": "%"}, {"measurement": "Activity", "setting": "HepG2 [17]", "result": 37.1, "unit": "%"}, {"measurement": "Activity", "setting": "HepG2 [18]", "result": 10.8, "unit": "%"}, {"measurement": "Activity", "setting": "HepG2 [19]", "result": 54.6, "unit": "%"}, {"measurement": "Activity", "setting": "HepG2 [20]", "result": 12.2, "unit": "%"}, {"measurement": "Activity", "setting": "HepG2 [21]", "result": 32.4, "unit": "%"}, {"measurement": "Activity", "setting": "HepG2 [22]", "result": 40.1, "unit": "%"}, {"measurement": "Activity", "setting": "HepG2 [23]", "result": 50.7, "unit": "%"}, {"measurement": "Flu intensity", "setting": "HepG2 [24]", "result": 75}, {"measurement": "Activity", "setting": "HepG2 [25]", "result": 4.4, "unit": "%"}, {"measurement": "Activity", "setting": "HepG2 [26]", "result": 58.3, "unit": "%"}, {"measurement": "Activity", "setting": "HepG2 [27]", "result": 50.2, "unit": "%"}, {"measurement": "Activity", "setting": "HepG2 [28]", "result": 6.9, "unit": "%"}]}
